Laboratory results: ChEMBL document CHEMBL3108716, “Anti-inflammatory and chondroprotective activity of (+)-α-pinene: structural and enantiomeric selectivity” (2014)
One block for each molecule: values may come before it. Activity calls are given as the source filed them. No cut-off for these calls is given here.

What was measured:
[1] = molecular target: T1, c-Jun N-terminal kinase, JNK (Homo sapiens) (UniProt P45983+P53779+P45984); test: Inhibition of IL-1beta-induced JNK phosphorylation in human primary chondrocytes at 200 ug/ml by Western blotting analysis relative to IL-1beta treated control; type: cell-based; details: values are per cent of control
Homo sapiens [2] = species on record: Homo sapiens; test: Antiinflammatory activity against human primary chondrocytes assessed as inhibition of IL-1beta-induced iNOS protein expression level after 30 mins by Western blotting analysis relative to IL-1beta treated control; type: functional
Procedure, shortened: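 Serum-starved primary human chondrocytes pretreated 30 min with compound in DMSO (≤0.1% final), then IL-1β 10 ng/mL for 24 h. Total extracts immunoblotted with mouse monoclonal anti-human iNOS and detected by chemifluorescence. Band intensity normalized to β-tubulin or actin and expressed relative to IL-1β alone. Mean ± SEM, ≥4 independent experiments; paired t test.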

[3] = molecular target: MAP kinase p38 (Homo sapiens) (UniProt O15264+Q15759+Q16539+P53778); test: Inhibition of IL-1beta-induced p38 MAPK phosphorylation in human primary chondrocytes at 200 ug/ml by Western blotting analysis relative to IL-1beta treated control; type: cell-based
[4] = Antiinflammatory activity against human primary chondrocytes assessed as inhibition of IL-1beta-induced NO production at 200 ug/ml after 30 mins by Griess method relative to IL-1beta treated control; values are per cent of control; details: 0.5 h
C28/I2 [5] = test: Inhibition of NFkappaB activation in human C28/I2 cells assessed as reduction of IL-1beta-induced IkappaBalpha phosphorylation at 200 ug/ml after 30 mins by Western blotting analysis relative to IL-1beta treated control; values are per cent of control
Homo sapiens [6] = species on record: Homo sapiens; test: Antiinflammatory activity against human primary chondrocytes assessed as inhibition of IL-1beta-induced NO production at 10 to 25 ug/ml after 30 mins by Griess method; type: functional
[7] = molecular target: T1, c-Jun N-terminal kinase, JNK (Homo sapiens); test: Inhibition of JNK activation in human primary chondrocytes assessed as reduction of IL-1beta-induced MMP13 mRNA expression at 200 ug/ml by quantitative RT-PCR analysis relative to IL-1beta treated control; type: cell-based
Procedure, shortened: (§1)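 Serum-starved primary human chondrocytes exposed 12 h to IL-1β 10 ng/mL with or without 200 μg/mL compound, the compound added 30 min before the stimulus. MMP-1 and MMP-13 mRNA quantified by RT-PCR and expressed versus IL-1β-treated cells. Mean ± SEM of at least four independent experiments; paired t test.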

[8] = molecular target: T1, c-Jun N-terminal kinase, JNK (Homo sapiens); test: Inhibition of JNK activation in human primary chondrocytes assessed as reduction of IL-1beta-induced MMP1 mRNA expression at 200 ug/ml by quantitative RT-PCR analysis relative to IL-1beta treated control; type: cell-based; procedure, shortened: as §1
Homo sapiens [9] = species on record: Homo sapiens; test: Inhibition of NFkappaB activation in human primary chondrocytes assessed as reduction of IL-1beta-induced MMP13 mRNA expression at 200 ug/ml by quantitative RT-PCR analysis relative to IL-1beta treated control; type: cell-based; procedure, shortened: as §1
Homo sapiens [10] = species on record: Homo sapiens; test: Inhibition of NFkappaB activation in human primary chondrocytes assessed as reduction of IL-1beta-induced MMP1 mRNA expression at 200 ug/ml by quantitative RT-PCR analysis relative to IL-1beta treated control; type: cell-based; procedure, shortened: as §1
C28/I2 [11] = test: Inhibition of NFkappaB activation in human C28/I2 cells assessed as reduction of IL-1beta-induced protein-DNA complex formation at 200 ug/ml after 30 mins by ELISA relative to IL-1beta treated control; type: cell-based
Procedure, shortened: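 C28/I2 cells pretreated 30 min ± 200 μg/mL compound, then IL-1β 10 ng/mL for 30 min. Nuclear extracts incubated with biotinylated NF-κB consensus oligonucleotide in a colorimetric ELISA-type binding assay; absorbance taken as amount of active NF-κB–DNA complexes. Specificity checked with 10-fold molar excess of unlabeled wild-type or mutant oligonucleotide. Mean ± SEM, four experiments.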

Homo sapiens [12] = species on record: Homo sapiens; test: Antiinflammatory activity against human primary chondrocytes assessed as inhibition of IL-1beta-induced iNOS mRNA expression after 30 mins by Western blotting analysis relative to IL-1beta treated control; type: functional
Homo sapiens [13] = species on record: Homo sapiens; test: Antiinflammatory activity against human primary chondrocytes assessed as inhibition of IL-1beta-induced NO production after 30 mins by Griess method; type: functional
[14] = Chondroprotective activity in human primary chondrocytes assessed as effect on IL-1beta-induced collagen2/1 mRNA expression at 200 ug/ml by quantitative RT-PCR analysis relative to IL-1beta treated control; type: functional
Procedure, shortened: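 Primary human chondrocytes treated 24 h with IL-1β 10 ng/mL with or without 200 μg/mL compound after a 30 min pretreatment; TIMP-1, collagen I and collagen II mRNA measured by RT-PCR relative to IL-1β-only cells. The collagen II/collagen I mRNA ratio served as a differentiation index. Mean ± SEM of ≥4 independent experiments; paired t test.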

[15] = Antiinflammatory activity against human primary chondrocytes assessed as IL-1beta-induced iNOS protein expression level after 30 mins by Western blotting analysis relative to IL-1beta treated control

response, % of control [1]: 65.8% | inhibition [3]: inactive
SMILES: CC1=CC[C@H]2C[C@@H]1C2(C)C
inhibition (Homo sapiens [2]): Active | level, % of control at 200 µg/mL [4]: 58.1% | level, % of control (C28/I2 [5]): 58.4%

SMILES: C=C1C(O)CC2CC1C2(C)C (configuration not stated)
inhibition (Homo sapiens [6]): inactive

SMILES: CC1(C)C2CC=C(CO)C1C2 (configuration not stated)
inhibition (Homo sapiens [6]): inactive

SMILES: CC1(C)[C@@H]2CC=C(C=O)[C@H]1C2
inhibition (Homo sapiens [6]): inactive

SMILES: CC1(C)[C@H]2CC[C@@H](CO)[C@H]1C2
inhibition (Homo sapiens [6]): inactive

SMILES: CC1=C[C@@H](O)[C@@H]2C[C@@H]1C2(C)C
inhibition (Homo sapiens [6]): inactive

SMILES: C[C@H]1CC[C@H]2C[C@@H]1C2(C)C
inhibition (Homo sapiens [2]): Active | inhibition (Homo sapiens [6]): inactive

SMILES: CC1=CCC2CC1C2(C)C (racemic) [ALPHA-PINENE]
level, % of control at 200 µg/mL [4]: 40.6%

SMILES: C=C1CCC2CC1C2(C)C (racemic) [BETA-PINENE]
level, % of control at 200 µg/mL [4]: 76.8%

inhibition [7]: Active | inhibition [8]: Active | response, % of control [1]: 51.3% | inhibition [3]: inactive
SMILES: CC1=CC[C@@H]2C[C@H]1C2(C)C [1R-(+)-ALPHA-PINENE]
inhibition (Homo sapiens [9]): Active | inhibition (Homo sapiens [10]): Active | inhibition (C28/I2 [11]): Active | inhibition (Homo sapiens [12]): Active | inhibition (Homo sapiens [13]): Dose-dependent effect | fold change (FC) [14]: 2.6 | Activity [15]: 24.4% | level, % of control at 200 µg/mL [4]: 31.5% | level, % of control (C28/I2 [5]): 33.6%
